We go through 15 compounds from ChEMBL document CHEMBL1177685, “Novel structure-activity relationships and selectivity profiling of cage dimeric 1,4-dihydropyridines as multidrug resistance (MDR) modulators” (Bioorg Med Chem, 2010).

Type in all cases: cell-based
Data set [1] relates to L5178Y. As to the kind of experiment: Inhibition of Pgp expressed in mouse L5178Y cells at 10 uM relative to control. The procedure, abridged: (§1)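 L5178Y mouse T lymphoma cells transduced with human mdr1 retrovirus (colchicine-selected) and parental L5178Y, 2×10^6/mL in serum-free McCoy's 5A, preincubated with inhibitor 10 min at rt. Rhodamine 123 (5.2 µM final) added for 20 min at 37 °C. Cells washed twice, resuspended in PBS, 1×10^4 cells read by flow cytometry. R = treated/untreated fluorescence ratio, divided by the parental-line ratio.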

Data set [2] has as its system L5178Y. As to the kind of experiment: Inhibition of Pgp expressed in mouse L5178Y cells at 1 uM relative to control. The procedure, abridged: as §1
Data set [3] addresses Multidrug resistance-associated protein 1 (Homo sapiens, UniProt P33527). Briefly: Inhibition of MRP1 expressed in human A2780 cells at 10 uM relative to control. The following applies: a2780, 10 µM.
The target in data set [4] is ATP-binding cassette sub-family C member 2 (Homo sapiens, UniProt Q92887). Briefly: Inhibition of MRP2 expressed in human A2780 cells at 10 uM relative to control. The following applies: a2780, 10 µM. The procedure, abridged: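 Cisplatin-induced A2780RCIS ovarian cells (maintained with cisplatin 10 ng/mL) and parental A2780P were seeded for 24 h, given fresh medium with inhibitor for 20 min at 37 °C, then carboxyfluorescein diacetate (2 µM final) for 40 min at 37 °C. After ice-cold PBS washes, 10,000 events were read by flow cytometry (488 nm excitation, 530 nm filter). MRP2 value = A2780RCIS uptake minus the MRP1-specific uptake in A2780P.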

Data set [5] has as its target T1, Broad substrate specificity ATP-binding cassette transporter ABCG2 (Homo sapiens, UniProt Q9UNQ0).
T1 sequence (Q9UNQ0 whole entry): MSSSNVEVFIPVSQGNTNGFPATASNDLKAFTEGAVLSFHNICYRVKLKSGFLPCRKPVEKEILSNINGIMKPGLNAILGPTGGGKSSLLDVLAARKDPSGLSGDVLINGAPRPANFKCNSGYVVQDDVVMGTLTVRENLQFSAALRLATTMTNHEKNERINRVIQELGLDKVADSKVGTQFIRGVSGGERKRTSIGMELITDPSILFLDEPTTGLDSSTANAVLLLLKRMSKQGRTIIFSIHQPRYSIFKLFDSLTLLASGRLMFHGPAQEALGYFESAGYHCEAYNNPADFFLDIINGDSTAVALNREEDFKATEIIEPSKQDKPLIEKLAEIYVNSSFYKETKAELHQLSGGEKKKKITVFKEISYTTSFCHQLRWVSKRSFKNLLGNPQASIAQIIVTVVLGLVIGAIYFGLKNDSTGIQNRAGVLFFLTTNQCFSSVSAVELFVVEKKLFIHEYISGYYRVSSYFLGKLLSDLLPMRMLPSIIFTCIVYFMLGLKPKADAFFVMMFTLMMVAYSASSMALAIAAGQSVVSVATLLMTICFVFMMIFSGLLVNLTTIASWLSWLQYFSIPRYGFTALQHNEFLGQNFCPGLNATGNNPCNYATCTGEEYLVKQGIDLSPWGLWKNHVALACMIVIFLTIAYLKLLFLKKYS
As to the kind of experiment: Inhibition of BCRP expressed in human EPG-257RNOV cells at 0.1 uM relative to control. Put shortly: (§2)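 BCRP-overexpressing EPG85-257RNOV gastric carcinoma cells (kept in medium with mitoxantrone 0.2 µg/mL), 0.5×10^6 cells/mL, exposed to inhibitor 20 min at 37 °C. Mitoxantrone (20 µM final) then added for 60 min at 37 °C. Cells trypsinized, washed in ice-cold PBS, 10,000 events read by flow cytometry (488 nm excitation, 670 nm filter). R = treated/untreated fluorescence quotient, divided by the same quotient in parental EPG85-257P.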

Data set [6] concerns the target T1, Broad substrate specificity ATP-binding cassette transporter ABCG2. Briefly: Inhibition of BCRP expressed in human EPG-257RNOV cells at 1 uM relative to control. Put shortly: as §2

Sequence of Multidrug resistance-associated protein 1 (P33527 whole entry): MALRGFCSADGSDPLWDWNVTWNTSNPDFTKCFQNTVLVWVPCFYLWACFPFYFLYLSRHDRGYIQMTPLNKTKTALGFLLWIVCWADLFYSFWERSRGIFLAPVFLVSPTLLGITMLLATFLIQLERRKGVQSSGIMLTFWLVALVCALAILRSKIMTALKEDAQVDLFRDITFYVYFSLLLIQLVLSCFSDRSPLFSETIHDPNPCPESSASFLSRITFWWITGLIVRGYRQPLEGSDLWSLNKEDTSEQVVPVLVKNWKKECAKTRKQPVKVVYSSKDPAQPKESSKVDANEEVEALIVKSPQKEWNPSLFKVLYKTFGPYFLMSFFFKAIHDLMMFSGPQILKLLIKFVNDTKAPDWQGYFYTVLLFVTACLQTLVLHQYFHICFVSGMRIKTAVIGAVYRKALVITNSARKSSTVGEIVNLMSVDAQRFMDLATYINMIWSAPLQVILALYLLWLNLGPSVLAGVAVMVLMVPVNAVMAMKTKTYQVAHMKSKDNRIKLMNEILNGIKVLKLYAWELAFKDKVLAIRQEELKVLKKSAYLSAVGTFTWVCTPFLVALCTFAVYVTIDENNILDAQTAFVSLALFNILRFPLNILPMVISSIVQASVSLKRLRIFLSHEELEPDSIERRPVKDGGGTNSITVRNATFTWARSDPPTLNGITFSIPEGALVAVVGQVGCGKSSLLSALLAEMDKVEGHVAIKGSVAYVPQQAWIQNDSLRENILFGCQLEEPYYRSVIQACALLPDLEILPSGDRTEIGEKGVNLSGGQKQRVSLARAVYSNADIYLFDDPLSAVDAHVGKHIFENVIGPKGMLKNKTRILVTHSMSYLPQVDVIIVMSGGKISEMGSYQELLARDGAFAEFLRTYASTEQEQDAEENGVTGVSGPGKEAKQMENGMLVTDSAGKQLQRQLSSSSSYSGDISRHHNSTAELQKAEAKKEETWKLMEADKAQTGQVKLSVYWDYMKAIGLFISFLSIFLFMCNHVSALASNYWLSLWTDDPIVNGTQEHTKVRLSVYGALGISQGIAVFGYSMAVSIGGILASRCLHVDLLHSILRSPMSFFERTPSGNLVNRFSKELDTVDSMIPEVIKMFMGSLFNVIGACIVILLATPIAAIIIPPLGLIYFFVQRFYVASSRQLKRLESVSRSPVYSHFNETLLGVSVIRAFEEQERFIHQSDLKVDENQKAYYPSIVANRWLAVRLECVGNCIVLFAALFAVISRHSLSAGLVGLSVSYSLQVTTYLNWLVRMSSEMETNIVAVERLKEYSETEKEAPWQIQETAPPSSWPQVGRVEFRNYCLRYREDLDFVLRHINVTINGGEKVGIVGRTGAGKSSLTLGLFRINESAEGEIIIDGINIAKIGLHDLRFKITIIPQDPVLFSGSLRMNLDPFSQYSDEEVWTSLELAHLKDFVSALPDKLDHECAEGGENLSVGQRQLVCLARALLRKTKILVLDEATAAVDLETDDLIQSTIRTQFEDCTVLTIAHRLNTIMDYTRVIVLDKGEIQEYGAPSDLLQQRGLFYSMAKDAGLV
Sequence of ATP-binding cassette sub-family C member 2 (Q92887 whole entry): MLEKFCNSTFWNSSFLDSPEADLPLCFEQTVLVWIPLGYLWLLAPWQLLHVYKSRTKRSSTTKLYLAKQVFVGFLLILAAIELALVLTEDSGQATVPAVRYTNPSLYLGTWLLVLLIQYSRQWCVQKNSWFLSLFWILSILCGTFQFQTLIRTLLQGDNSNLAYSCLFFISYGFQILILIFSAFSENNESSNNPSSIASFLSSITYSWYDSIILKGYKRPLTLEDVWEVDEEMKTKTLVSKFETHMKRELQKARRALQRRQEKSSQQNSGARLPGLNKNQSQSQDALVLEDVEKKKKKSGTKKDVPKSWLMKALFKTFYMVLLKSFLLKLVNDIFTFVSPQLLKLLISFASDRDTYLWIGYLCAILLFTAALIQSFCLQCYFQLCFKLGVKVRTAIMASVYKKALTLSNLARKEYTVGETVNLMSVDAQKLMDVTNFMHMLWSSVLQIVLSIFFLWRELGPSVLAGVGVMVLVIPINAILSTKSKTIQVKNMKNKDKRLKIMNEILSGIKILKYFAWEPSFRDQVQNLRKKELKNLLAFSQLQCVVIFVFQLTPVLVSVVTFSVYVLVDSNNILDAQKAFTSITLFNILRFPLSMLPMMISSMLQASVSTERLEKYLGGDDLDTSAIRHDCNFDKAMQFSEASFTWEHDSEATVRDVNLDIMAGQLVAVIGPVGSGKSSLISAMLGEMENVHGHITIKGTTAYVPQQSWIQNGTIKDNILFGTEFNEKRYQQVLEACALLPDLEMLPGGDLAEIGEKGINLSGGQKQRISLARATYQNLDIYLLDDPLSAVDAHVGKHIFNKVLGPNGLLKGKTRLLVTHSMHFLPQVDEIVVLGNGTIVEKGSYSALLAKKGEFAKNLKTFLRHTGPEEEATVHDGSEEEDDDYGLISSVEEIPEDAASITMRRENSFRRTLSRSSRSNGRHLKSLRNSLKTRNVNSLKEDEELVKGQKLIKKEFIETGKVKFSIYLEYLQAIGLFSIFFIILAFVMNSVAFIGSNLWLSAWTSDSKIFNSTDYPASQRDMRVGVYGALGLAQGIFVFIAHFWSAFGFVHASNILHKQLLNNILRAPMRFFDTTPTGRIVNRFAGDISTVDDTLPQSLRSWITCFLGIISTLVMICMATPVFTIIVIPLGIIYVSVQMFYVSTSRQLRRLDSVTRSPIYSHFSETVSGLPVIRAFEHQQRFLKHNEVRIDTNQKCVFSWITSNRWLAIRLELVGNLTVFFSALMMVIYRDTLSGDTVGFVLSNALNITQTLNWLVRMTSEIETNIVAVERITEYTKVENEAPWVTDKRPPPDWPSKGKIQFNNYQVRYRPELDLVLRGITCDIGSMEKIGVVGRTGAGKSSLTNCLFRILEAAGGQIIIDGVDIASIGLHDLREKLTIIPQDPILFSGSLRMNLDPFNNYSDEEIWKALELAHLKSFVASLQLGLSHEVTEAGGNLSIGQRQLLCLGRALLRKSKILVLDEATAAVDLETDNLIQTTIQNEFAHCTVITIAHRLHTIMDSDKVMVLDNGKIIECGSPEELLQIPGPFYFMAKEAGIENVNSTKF

As to `COc1ccc(CN2C3[C@]4(CO)C5N(Cc6ccc(OC)cc6)C6[C@@](CO)(C2[C@]6(CO)[C@H]4c2ccccc2)[C@H](c2ccccc2)[C@@]35CO)cc1`, the Ratio in data set [1] was determined as 13; in data set [2] it was 3.5; in data set [3], 3.4; in data set [4], 1.1; in data set [5], 1.2; in data set [6] it was 3.2.

On to `OC[C@]12C3N(Cc4ccc(OCc5ccccc5)cc4)C4[C@@]5(CO)C(N(Cc6ccc(OCc7ccccc7)cc6)C1[C@]3(CO)[C@@H]5c1ccccc1)[C@]4(CO)[C@@H]2c1ccccc1`, for which the Ratio in data set [1] came out at 28; in data set [2], 2.3; in data set [3], 2.5; in data set [4] it was 0.75; in data set [6], 1.2.

Take `OC[C@]12C3N(Cc4cccnc4)C4[C@@]5(CO)C(N(Cc6cccnc6)C1[C@]3(CO)[C@@H]5c1ccccc1)[C@]4(CO)[C@@H]2c1ccccc1`: the Ratio in data set [1] was found to be 1.1; in data set [2] it was 1.2; in data set [3], 1.1; in data set [4], 0.9.

Turning to `COc1ccc2c(c1)c(CC(=O)O)c(C)n2C(=O)c1ccc(Cl)cc1` [INDOMETHACIN], the values for the Ratio in data set [3] and in data set [4] were 4.1 and 0.75, respectively.

Take `OC[C@]12C3N(Cc4ccncc4)C4[C@@]5(CO)C(N(Cc6ccncc6)C1[C@]3(CO)[C@@H]5c1ccccc1)[C@]4(CO)[C@@H]2c1ccccc1`: the Ratio in data set [1] turned out to be 1.1; in data set [2] it was 1.5; in data set [3] it was 1.2; in data set [4], 0.8; in data set [6] it was 1.3.

In the case of `COc1ccc2c3c([nH]c2c1)[C@H](C=C(C)C)N1C(=O)[C@@H]2CCCN2C(=O)[C@@H]1C3` [FUMITREMORGIN], the Ratio is on record as 1.9 in data set [5] and 6 in data set [6].

Take `OC[C@]12C3N(Cc4ccccc4)C4[C@@]5(CO)C(N(Cc6ccccc6)C1[C@]3(CO)[C@@H]5c1ccncc1)[C@]4(CO)[C@@H]2c1ccncc1`: the Ratio is 7.7 in data set [1]; 2.4 in data set [2]; 2.2 in data set [3]; 0.74 in data set [4]; 1.2 in data set [6].

On to `COc1ccc(CN2C3[C@]4(CO)C5N(Cc6ccc(OC)cc6)C6[C@@](CO)(C2[C@]6(CO)[C@H]4c2ccc(OC)cc2)[C@H](c2ccc(OC)cc2)[C@@]35CO)cc1`, for which the Ratio in data set [1] came to 46; in data set [2], 3.1; in data set [3] it was 4.8; in data set [4] it was 1.25; in data set [5], 1.5; in data set [6], 6.1.

As for `OC[C@]12C3N(Cc4ccccc4)C4[C@@]5(CO)C(N(Cc6ccccc6)C1[C@]3(CO)[C@@H]5c1ccc(O)cc1)[C@]4(CO)[C@@H]2c1ccc(O)cc1`, the Ratio in data set [1] was 1.5; in data set [2] it was 1.3; in data set [3] it was 1.8; in data set [4] it was 0.63; in data set [6] it was 1.5.

Regarding `OC[C@]12C3N(Cc4cccc(OCc5ccccc5)c4)C4[C@@]5(CO)C(N(Cc6cccc(OCc7ccccc7)c6)C1[C@]3(CO)[C@@H]5c1ccccc1)[C@]4(CO)[C@@H]2c1ccccc1`, the Ratio in data set [1] was 205; in data set [2] it was 117; in data set [3], 2.8; in data set [4], 0.97; in data set [5], 1.5; in data set [6] it was 4.2.

Take `OC[C@]12C3N(Cc4ccccc4)C4[C@@]5(CO)C(N(Cc6ccccc6)C1[C@]3(CO)[C@@H]5c1ccccc1)[C@]4(CO)[C@@H]2c1ccccc1`: the Ratio in data set [1] came out at 29; in data set [2], 4.1; in data set [3] it was 2.3; in data set [4] it was 1.02; in data set [5] it was 1.1; in data set [6] it was 1.9.

On to `OC[C@]12C3N(Cc4ccc(O)cc4)C4[C@@]5(CO)C(N(Cc6ccc(O)cc6)C1[C@]3(CO)[C@@H]5c1ccccc1)[C@]4(CO)[C@@H]2c1ccccc1`, for which the Ratio in data set [1] worked out at 3.3; in data set [2], 1.5; in data set [3], 1.6; in data set [4], 0.82; in data set [6], 1.1.

`OC[C@]12C3N(Cc4ccccc4)C4[C@@]5(CO)C(N(Cc6ccccc6)C1[C@]3(CO)[C@@H]5c1cccc(OCc3ccccc3)c1)[C@]4(CO)[C@@H]2c1cccc(OCc2ccccc2)c1`: the Ratio in data set [1] stood at 125; in data set [2], 65; in data set [3], 1.9; in data set [4] it was 0.97; in data set [5], 1.3; in data set [6], 2.8.

With `OC[C@]12C3N(Cc4ccccc4)C4[C@@]5(CO)C(N(Cc6ccccc6)C1[C@]3(CO)[C@@H]5c1ccc(OCc3ccccc3)cc1)[C@]4(CO)[C@@H]2c1ccc(OCc2ccccc2)cc1`, the Ratio in data set [1] amounted to 47; in data set [2], 3.3; in data set [3], 1; in data set [4] it was 1.56; in data set [5], 1.4; in data set [6], 3.5.

Regarding `OC[C@]12C3N(Cc4ccccc4)C4[C@@]5(CO)C(N(Cc6ccccc6)C1[C@]3(CO)[C@@H]5c1cccc(O)c1)[C@]4(CO)[C@@H]2c1cccc(O)c1`, the Ratio in data set [1] amounted to 3; in data set [2] it was 1.2; in data set [3], 1.3; in data set [4], 1.05; in data set [6] it was 1.1.
